The record followed here is ChEMBL document CHEMBL2029207, “Vascular barrier protective effects of eckol and its derivatives” (Bioorg Med Chem Lett, 2012).

In series [1] the test system is HUVEC. Nature of the series: Antiinflammatory activity in HUVEC cells assessed as inhibition of LPS-induced hyperpermeability at 10 uM relative to LPS. The format is functional. Conditions: Homo sapiens. The method, boiled down:
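Primary HUVECs were stimulated with LPS at 100 ng/ml, with or without test agent. Permeability was read as albumin flux across the monolayer in a dual-chamber system, by ELISA at OD650. Percent inhibition is relative to LPS alone, with PBS as the negative control and kaempferol-3-O-sophoroside as the positive control. Values are mean ± S.D. of three experiments.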

For series [2], the species on record is Mus musculus. Nature of the series: Antiinflammatory activity in mice assessed as inhibition of acetic acid-induced hyperpermeability at 10 uM relative to acetic acid.
In series [3] the test system is HUVEC. Nature of the series: Antiinflammatory activity in HUVEC cells assessed as inhibition of LPS-induced monocyte migration at 10 uM relative to LPS. Conditions: Homo sapiens. It counts as functional. An outline of the steps:
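Monocyte transendothelial migration was measured across HUVECs stimulated with LPS at 100 ng/ml. The read-out was a migration index, with percent inhibition calculated against LPS alone. Controls were PBS (negative) and kaempferol-3-O-sophoroside (positive). Values are mean ± S.D. of three independent experiments.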

The species named for series [4] is Mus musculus. Nature of the series: Antiinflammatory activity in mouse assessed as inhibition of CMC-Na-induced leukocyte migration into peritoneal cavity at 10 uM relative to CMC-Na. It counts as functional. The method, boiled down:
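Mice received 1.0% CMC–Na to induce leukocyte migration, with or without test agent. Leukocytes recovered from the peritoneal cavity were counted (×10^6). Percent inhibition is relative to CMC–Na alone, with PBS and kaempferol-3-O-sophoroside as controls. Values are mean ± S.D. of three experiments.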

The subject of series [5] is HUVEC. Kind of series: Antiinflammatory activity in HUVEC cells assessed as inhibition of […]-induced monocyte binding to endothelial cells at 10 uM relative to control. Conditions: Homo sapiens.
Series [6] deals with HUVEC. Kind of series: Cytotoxicity against HUVEC cells assessed as decrease in cell viability up to 20 uM after 24 hrs. It counts as cell-based. Conditions: human. The method, boiled down: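 HUVECs were exposed to each agent for 24 h and then assessed in cell viability assays.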

Calls of active or inactive are those of the source. The rule behind the calls is not given here.

For `O=c1c(O[C@@H]2O[C@H](CO)[C@@H](O)[C@H](O)[C@H]2O[C@@H]2O[C@H](CO)[C@@H](O)[C@H](O)[C@H]2O)c(-c2ccc(O)cc2)oc2cc(O)cc(O)c12`, the inhibition (in general, the percentage by which the read-out fell short of the control) at 10 µM in the series on HUVEC [1] was found to be 76.6%; in the series filed under Mus musculus [2], 73.9%; in the series on HUVEC [3], 69.5%. Also, in the series filed under Mus musculus [4], the “inhibition (INH)” value is 69.6%.

For the compound `Oc1cc(O)cc(Oc2c(O)cc(O)c3c2Oc2c(O)cc(O)cc2O3)c1` [ECKOL], the inhibition at 10 µM in the series with HUVEC [1] was found to be 56.5%; in the series filed under Mus musculus [2], 52%; with HUVEC [3] it was 59.6%. The inhibition entry with HUVEC [5] was “Active”. Besides, in the series on HUVEC [6], the Activity entry is on record as “Non-toxic”. For the same compound, the “inhibition (INH)” value in the series listed under Mus musculus [4] is 61.7%.

With `CC(=O)Oc1cc(OC(C)=O)cc(Oc2c(OC(C)=O)cc(OC(C)=O)c3c2Oc2c(OC(C)=O)cc(Oc4c(OC(C)=O)cc(Oc5c(OC(C)=O)cc(OC(C)=O)c6c5Oc5c(OC(C)=O)cc(OC(C)=O)cc5O6)cc4OC(C)=O)cc2O3)c1`, the inhibition at 10 µM with HUVEC [1] came out at 49.5%; in the series listed under Mus musculus [2], 59.5%; with HUVEC [3], 50.3%. The Activity entry with HUVEC [6] was “Non-toxic”. In addition, in the series listed under Mus musculus [4], the “inhibition (INH)” value was 56.7%.

On to `Oc1cc(O)cc(Oc2c(O)cc(O)c3c2Oc2c(O)cc(Oc4c(O)cc(Oc5c(O)cc(O)c6c5Oc5c(O)cc(O)cc5O6)cc4O)cc2O3)c1` [DIECKOL], for which the inhibition at 10 µM stood at 74.9% in the series with HUVEC [1], 74.4% in the series listed under Mus musculus [2] and 71.3% in the series with HUVEC [3]. The Activity entry in the series on HUVEC [6] is reported as “Non-toxic”. Also, the “inhibition (INH)” value in the series filed under Mus musculus [4] turned out to be 69.9%.

Take `COc1cc(OC)cc(Oc2c(OC)cc(OC)c3c2Oc2c(OC)cc(Oc4c(OC)cc(Oc5c(OC)cc(OC)c6c5Oc5c(OC)cc(OC)cc5O6)cc4OC)cc2O3)c1`: the inhibition at 10 µM with HUVEC [1] was 33%; in the series listed under Mus musculus [2] it was 34.7%; in the series with HUVEC [3] it was 37.6%. Also, in the series with HUVEC [6], the Activity result is on record as “Non-toxic”. The “inhibition (INH)” value in the series filed under Mus musculus [4] is 32.4%.
